Reference: ChEMBL document CHEMBL3739352, “Anticonvulsant activity, crystal structures, and preliminary safety evaluation of N-trans-cinnamoyl derivatives of selected (un)modified aminoalkanols” (Eur J Med Chem, 2016)
The source made the active and inactive calls. No cut-off for these calls is given here.

What was measured:
Salmonella typhimurium [1] = experiment: Mutagenicity in Salmonella typhimurium TA1535 assessed as mutagenic index at 1000 ug/plate by Ames test; type: toxicity, organism-based; conditions: salmonella enterica subsp. enterica serovar typhimurium
Mus musculus [2] = experiment: Anticonvulsant activity in albino Carworth Farms No.1 mouse assessed as protection against maximal electroshock-induced seizures at 30 mg/kg, ip after 0.5 hrs; type: functional, organism-based
Procedure, shortened: (§1)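 Mouse i.p. screen in Carworth Farms No.1 albino mice at 30, 100 or 300 mg/kg in 0.5% methylcellulose. Testing was at 0.5 and 4 h after injection, by maximal electroshock or by subcutaneous pentetrazol challenge. Scoring was number protected / number used.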

Mus musculus [3] = experiment: Neurotoxicity in albino Carworth Farms No.1 mouse at 100 mg/kg, ip after 4 hrs by rotarod test; type: toxicity, organism-based; conditions: in vivo
Procedure, shortened: (§2)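 Mice (albino Carworth Farms No.1) were dosed i.p. at 30, 100 or 300 mg/kg in 0.5% methylcellulose. They were tested 0.5 and 4 h later on a 1-inch knurled rod rotating at 6 rpm. Neurotoxicity was scored if a mouse could not stay on the rod for at least 1 min in each of three trials. Results are given as animals toxic/animals tested, with deaths noted.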

Salmonella typhimurium [4] = experiment: Mutagenicity in Salmonella typhimurium TA100 assessed as number of revertants at 1000 ug/plate by Ames test (reference value: 77 +/-4); type: toxicity, organism-based; conditions: salmonella enterica subsp. enterica serovar typhimurium
Procedure, shortened: (§3)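 Salmonella TA100 preincubation Ames assay: overnight-type 12 h broth culture at 37 °C, compound in DMSO at final 4–1000 per plate, top agar with trace histidine, glucose minimal agar, 48 h at 37 °C. Revertant colonies per plate were counted, with a DMSO negative control and a sodium azide positive control. Three independent repetitions were run.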

Salmonella typhimurium [5] = experiment: Mutagenicity in Salmonella typhimurium TA98 assessed as mutagenic index at 20 ug/plate by Ames test; type: toxicity, organism-based; conditions: salmonella enterica subsp. enterica serovar typhimurium
Salmonella typhimurium [6] = experiment: Mutagenicity in Salmonella typhimurium TA98 assessed as mutagenic index at 500 ug/plate by Ames test; type: toxicity, organism-based; conditions: salmonella enterica subsp. enterica serovar typhimurium
Salmonella typhimurium [7] = experiment: Mutagenicity in Salmonella typhimurium TA1535 assessed as number of revertants at 500 ug/plate by Ames test (reference value: 10 +/- 3); type: toxicity, organism-based; conditions: salmonella enterica subsp. enterica serovar typhimurium
[8] = Lipophilicity of the compound using 65% methanol in water at 1 mg/ml by RT-TLC analysis; type: physicochemical; conditions: buffer
Procedure, shortened: (§4)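 Reversed-phase TLC with a methanol–water mobile phase at the stated methanol content (v/v). Compounds were spotted from 1 mg/mL methanol solutions after 1 h chamber saturation and located under UV light. Rf was measured and RM = log(1/Rf − 1) calculated.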

Salmonella typhimurium [9] = experiment: Mutagenicity in Salmonella typhimurium TA1535 assessed as number of revertants at 1000 ug/plate by Ames test (reference value: 10 +/- 3); type: toxicity, organism-based; conditions: salmonella enterica subsp. enterica serovar typhimurium
[10] = Lipophilicity of the compound using 85% methanol in water at 1 mg/ml by RT-TLC analysis; type: physicochemical; conditions: buffer; procedure, shortened: as §4
Salmonella typhimurium [11] = experiment: Mutagenicity in Salmonella typhimurium TA98 assessed as number of revertants at 20 ug/plate by Ames test (reference value: 23 +/- 3); type: toxicity, organism-based; conditions: salmonella enterica subsp. enterica serovar typhimurium
Salmonella typhimurium [12] = experiment: Mutagenicity in Salmonella typhimurium TA98 assessed as number of revertants at 4 ug/plate by Ames test (reference value: 23 +/- 3); type: toxicity, organism-based; conditions: salmonella enterica subsp. enterica serovar typhimurium
Salmonella typhimurium [13] = experiment: Mutagenicity in Salmonella typhimurium TA100 assessed as mutagenic index at 4 ug/plate by Ames test; type: toxicity, organism-based; conditions: salmonella enterica subsp. enterica serovar typhimurium
Procedure, shortened: (§5)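 Ames preincubation test. Strain culture was grown 12 h at 37 °C in nutrient broth, then mixed with compound in DMSO (final 4, 20, 100, 500, 1000 per plate) and buffer in top agar with trace histidine. This was plated on glucose minimal agar for 48 h at 37 °C. Mutagenic index = revertants with compound / DMSO control revertants, from three independent repeats.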

Mus musculus [14] = experiment: Anticonvulsant activity in albino Carworth Farms No.1 mouse assessed as protection against subcutaneous dosed pentetrazol-induced seizures at 100 mg/kg, ip after 4 hrs; type: functional, organism-based; procedure, shortened: as §1
Salmonella typhimurium [15] = experiment: Mutagenicity in Salmonella typhimurium TA100 assessed as number of revertants at 100 ug/plate by Ames test (reference value: 77 +/-4); type: toxicity, organism-based; conditions: salmonella enterica subsp. enterica serovar typhimurium; procedure, shortened: as §3
Salmonella typhimurium [16] = experiment: Mutagenicity in Salmonella typhimurium TA1535 assessed assessed as mutagenic index at 100 ug/plate by Ames test; type: toxicity, organism-based; conditions: salmonella enterica subsp. enterica serovar typhimurium
[17] = Lipophilicity of the compound using 75% methanol in water at 1 mg/ml by RT-TLC analysis; type: physicochemical; conditions: buffer; procedure, shortened: as §4
Mus musculus [18] = experiment: Anticonvulsant activity in albino Carworth Farms No.1 mouse assessed as protection against subcutaneous dosed pentetrazol-induced seizures at 100 mg/kg, ip after 0.5 hrs; type: functional, organism-based; procedure, shortened: as §1
Mus musculus [19] = experiment: Anticonvulsant activity in albino Carworth Farms No.1 mouse assessed as protection against subcutaneous dosed pentetrazol-induced seizures at 300 mg/kg, ip after 0.5 hrs; type: functional, organism-based; procedure, shortened: as §1
Salmonella typhimurium [20] = experiment: Mutagenicity in Salmonella typhimurium TA1535 assessed as assessed as mutagenic index at 20 ug/plate by Ames test; type: toxicity, organism-based; conditions: salmonella enterica subsp. enterica serovar typhimurium; procedure, shortened: as §5
Salmonella typhimurium [21] = experiment: Mutagenicity in Salmonella typhimurium TA100 assessed as mutagenic index at 20 ug/plate by Ames test; type: toxicity, organism-based; conditions: salmonella enterica subsp. enterica serovar typhimurium; procedure, shortened: as §5
Mus musculus [22] = experiment: Neurotoxicity in albino Carworth Farms No.1 mouse at 30 mg/kg, ip after 0.5 hrs by rotarod test; type: toxicity, organism-based; conditions: in vivo; procedure, shortened: as §2
Salmonella typhimurium [23] = experiment: Mutagenicity in Salmonella typhimurium TA100 assessed as number of revertants at 500 ug/plate by Ames test (reference value: 77 +/-4); type: toxicity, organism-based; conditions: salmonella enterica subsp. enterica serovar typhimurium; procedure, shortened: as §3
[24] = Lipophilicity of the compound at 1 mg/ml by RT-TLC analysis relative to 0% methanol; type: physicochemical; conditions: methanol/water
Procedure, shortened: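 Reversed-phase TLC used methanol–water mobile phases of 95–65% methanol. Compounds were applied from 1 mg/mL methanol solutions after 1 h chamber saturation, with UV detection. RM = log(1/Rf − 1) was calculated at each methanol level and extrapolated linearly (RM = RM0 + bC) to 0% methanol to give RM0.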

Salmonella typhimurium [25] = experiment: Mutagenicity in Salmonella typhimurium TA98 assessed as mutagenic index at 100 ug/plate by Ames test; type: toxicity, organism-based; conditions: salmonella enterica subsp. enterica serovar typhimurium
Salmonella typhimurium [26] = experiment: Mutagenicity in Salmonella typhimurium TA100 assessed as mutagenic index at 500 ug/plate by Ames test; type: toxicity, organism-based; conditions: salmonella enterica subsp. enterica serovar typhimurium; procedure, shortened: as §5
Salmonella typhimurium [27] = experiment: Mutagenicity in Salmonella typhimurium TA1535 assessed as assessed as mutagenic index at 4 ug/plate by Ames test; type: toxicity, organism-based; conditions: salmonella enterica subsp. enterica serovar typhimurium; procedure, shortened: as §5
Salmonella typhimurium [28] = experiment: Mutagenicity in Salmonella typhimurium TA98 assessed as number of revertants at 1000 ug/plate by Ames test (reference value: 23 +/- 3); type: toxicity, organism-based; conditions: salmonella enterica subsp. enterica serovar typhimurium
Mus musculus [29] = experiment: Anticonvulsant activity in albino Carworth Farms No.1 mouse assessed as protection against maximal electroshock-induced seizures at 30 mg/kg, ip after 4 hrs; type: functional, organism-based; procedure, shortened: as §1
Mus musculus [30] = experiment: Anticonvulsant activity in albino Carworth Farms No.1 mouse assessed as protection against subcutaneous dosed pentetrazol-induced seizures at 30 mg/kg, ip after 0.5 hrs; type: functional, organism-based; procedure, shortened: as §1
Salmonella typhimurium [31] = experiment: Mutagenicity in Salmonella typhimurium TA100 assessed as assessed as mutagenic index at 1000 ug/plate by Ames test; type: toxicity, organism-based; conditions: salmonella enterica subsp. enterica serovar typhimurium; procedure, shortened: as §5
Mus musculus [32] = experiment: Neurotoxicity in albino Carworth Farms No.1 mouse at 300 mg/kg, ip after 4 hrs by rotarod test; type: toxicity, organism-based; conditions: in vivo; procedure, shortened: as §2
Mus musculus [33] = experiment: Anticonvulsant activity in albino Carworth Farms No.1 mouse assessed as protection against maximal electroshock-induced seizures at 300 mg/kg, ip after 4 hrs; type: functional, organism-based; procedure, shortened: as §1
Mus musculus [34] = experiment: Anticonvulsant activity in albino Carworth Farms No.1 mouse assessed as protection against maximal electroshock-induced seizures at 300 mg/kg, ip after 0.5 hrs; type: functional, organism-based; procedure, shortened: as §1

Rm [8] | Rm [10] | Rm [17] | Compound | Activity_index (Salmonella typhimurium [1]) | Activity (Mus musculus [2]) | Activity (Mus musculus [3]) | Activity (Salmonella typhimurium [4]) | Activity_index (Salmonella typhimurium [5]) | Activity_index (Salmonella typhimurium [6]) | Activity (Salmonella typhimurium [7]) | Activity (Salmonella typhimurium [9]) | Activity (Salmonella typhimurium [11]) | Activity (Salmonella typhimurium [12]) | Activity_index (Salmonella typhimurium [13]) | Activity (Mus musculus [14]) | Activity (Salmonella typhimurium [15]) | Activity_index (Salmonella typhimurium [16]) | Activity (Mus musculus [18]) | Activity (Mus musculus [19]) | Activity_index (Salmonella typhimurium [20]) | other results
0.18 | -0.23 | -0.19 | O=C(/C=C/c1ccccc1)N1CCC(O)CC1 | 0.5 | inactive | Non-toxic | 70 | 0.8 | 1 | 8 | 5 | 19 | 22 | 0.9 | inactive | 76 | 0.9 | inactive | Active | 0.6 | Activity_index (Salmonella typhimurium [21]): 0.9; Activity (Mus musculus [22]): Non-toxic; Activity (Salmonella typhimurium [23]): 72; Rm [24]: 2.579; Activity_index (Salmonella typhimurium [25]): 0.7; Activity_index (Salmonella typhimurium [26]): 0.9; Activity_index (Salmonella typhimurium [27]): 0.5; Activity (Salmonella typhimurium [28]): 20; Activity (Mus musculus [29]): inactive; Activity (Mus musculus [30]): inactive; Activity_index (Salmonella typhimurium [31]): 0.9
0.02 | -0.33 | -0.27 | CC(O)CNC(=O)/C=C/c1ccccc1 (racemic) | 1.4 | inactive | Non-toxic | 73 | 1 | 0.9 | 14 | 14 | 22 | 26 | 0.9 | inactive | 67 | 1.2 | inactive | Active | 1.3 | Activity (Mus musculus [32]): Non-toxic; Activity (Mus musculus [33]): inactive; Activity_index (Salmonella typhimurium [21]): 0.9; Activity (Mus musculus [34]): Active; Activity (Mus musculus [22]): Non-toxic; Activity (Salmonella typhimurium [23]): 65; Rm [24]: 1.512; Activity_index (Salmonella typhimurium [25]): 0.9; Activity_index (Salmonella typhimurium [26]): 0.8; Activity_index (Salmonella typhimurium [27]): 1.2; Activity (Salmonella typhimurium [28]): 24; Activity (Mus musculus [29]): inactive; Activity (Mus musculus [30]): inactive; Activity_index (Salmonella typhimurium [31]): 1
-0.03 | -0.39 | -0.27 | CC(CO)NC(=O)/C=C/c1ccccc1 (racemic) | 0.6 | inactive | Non-toxic | 67 | 0.9 | 1 | 8 | 6 | 20 | 20 | 0.9 | inactive | 71 | 0.5 | inactive | Active | 0.6 | Activity (Mus musculus [32]): Non-toxic; Activity (Mus musculus [33]): Active; Activity_index (Salmonella typhimurium [21]): 0.8; Activity (Mus musculus [34]): Active; Activity (Mus musculus [22]): Non-toxic; Activity (Salmonella typhimurium [23]): 65; Rm [24]: 1.39; Activity_index (Salmonella typhimurium [25]): 0.9; Activity_index (Salmonella typhimurium [26]): 0.8; Activity_index (Salmonella typhimurium [27]): 1.5; Activity (Salmonella typhimurium [28]): 18; Activity (Mus musculus [29]): inactive; Activity (Mus musculus [30]): inactive; Activity_index (Salmonella typhimurium [31]): 0.9
